Measurements published in ChEMBL document CHEMBL2203249, “Optimization of a small tropomyosin-related kinase B (TrkB) agonist 7,8-dihydroxyflavone active in mouse models of depression” (J Med Chem, 2012).
Active and inactive are the calls of the source. No cut-off for these calls is given here.

Tests used:
CYP2C9 = CYP2C9 (Homo sapiens, UniProt P11712); assay: Inhibition of CYP2C9 at 3 uM; assay type: ADME
Method in brief: (§1)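 CYP inhibition was tested at 3 and 30 μM and reported as percent inhibition. The assay was run by a contract lab.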

Mus musculus [1] = assay: Agonist activity at TrkB receptor in C57BL/J6 mouse brain assessed as Akt phosphorylation at serine 473 in hippocampus at 1 mg/kg, po after 2 hrs by immunoblotting analysis; assay type: functional, organism-based; parameters: dose 1 mg/kg
Method in brief: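 Hippocampus from male C57BL/6J mice was taken 2 h after a single 1 mg/kg oral dose. Brain was homogenised and ultracentrifuged, and 40 μg supernatant was immunoblotted for p-TrkB, p-Akt and p-MAPK.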

CYP2D6 = CYP2D6 (Homo sapiens, UniProt P10635); assay: Inhibition of CYP2D6 at 3 uM; assay type: ADME
CYP2D6, sequence (P10635 whole entry): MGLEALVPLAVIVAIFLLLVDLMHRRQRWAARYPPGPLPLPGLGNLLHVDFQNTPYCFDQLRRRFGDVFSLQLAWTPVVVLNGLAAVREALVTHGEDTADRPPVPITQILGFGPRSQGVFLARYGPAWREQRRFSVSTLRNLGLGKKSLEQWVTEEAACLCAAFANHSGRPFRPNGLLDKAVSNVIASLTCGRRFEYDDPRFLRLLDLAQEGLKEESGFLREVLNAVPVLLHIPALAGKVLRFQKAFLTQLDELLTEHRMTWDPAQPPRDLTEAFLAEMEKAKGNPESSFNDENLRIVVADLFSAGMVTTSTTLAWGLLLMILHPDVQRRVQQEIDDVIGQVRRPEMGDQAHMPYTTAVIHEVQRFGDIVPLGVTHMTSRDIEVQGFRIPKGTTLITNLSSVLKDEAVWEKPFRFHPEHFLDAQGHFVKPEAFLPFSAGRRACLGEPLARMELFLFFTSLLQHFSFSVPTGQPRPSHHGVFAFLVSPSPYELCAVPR

Mus musculus [2] = assay: Toxicity in C57BL/J6 mouse assessed as increase in locomotion at 2.5 mg/kg, po administered qd for 21 days by locomotor activity assay; assay type: organism-based; parameters: dose 2.5 mg/kg, route oral; conditions: in vivo, 504 h
Method in brief: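 Male C57BL/6J mice were given compound or saline vehicle by oral gavage once daily for 21 days, with forced swim and tail suspension tests also run. Ambulations (consecutive photobeam breaks) were recorded in automated locomotor chambers for 2 h, binned at 30 min intervals.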

CYP1A2 [3] = molecular target: T1, CYP1A2 (Homo sapiens, UniProt P05177); assay: Inhibition of CYP1A2 at 30 uM; assay type: ADME; method in brief: as §1
T1 sequence (P05177 whole entry): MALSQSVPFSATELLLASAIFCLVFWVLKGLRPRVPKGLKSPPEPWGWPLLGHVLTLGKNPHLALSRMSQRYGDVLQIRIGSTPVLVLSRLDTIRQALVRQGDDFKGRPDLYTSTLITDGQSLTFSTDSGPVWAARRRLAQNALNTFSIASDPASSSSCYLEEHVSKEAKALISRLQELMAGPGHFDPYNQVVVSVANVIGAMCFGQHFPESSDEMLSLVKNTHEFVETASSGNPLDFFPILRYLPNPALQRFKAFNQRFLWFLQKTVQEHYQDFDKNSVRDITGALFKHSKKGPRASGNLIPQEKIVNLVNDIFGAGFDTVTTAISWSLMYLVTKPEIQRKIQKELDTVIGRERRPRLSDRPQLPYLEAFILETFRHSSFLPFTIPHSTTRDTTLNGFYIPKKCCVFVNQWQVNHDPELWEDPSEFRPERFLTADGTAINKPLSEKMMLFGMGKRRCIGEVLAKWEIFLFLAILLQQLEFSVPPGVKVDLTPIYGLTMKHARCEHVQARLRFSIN

[4] = Volume of distribution in mouse at 3 mg/kg, iv by HPLC analysis; assay type: ADME, organism-based; parameters: dose 3 mg/kg, route intravenous; conditions: in vivo, read-out: Vz
Method in brief: (§2)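 Mice (20–30 g, 6–8 weeks old) were dosed i.v. or orally. Blood was drawn into lithium-heparin tubes at 3, 10, 30, 60, 120, 240, 360 and 480 min, with 3 mice per time point. Plasma was separated at 2500 × g for 15 min at 4°C within 1 h and stored at −20°C. Samples were analysed by HPLC, and AUC was calculated by the linear/log trapezoidal method.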

[5] = AUC last in mouse at 3 mg/kg, iv by HPLC analysis; assay type: ADME, organism-based; parameters: time 0 - last, dose 3 mg/kg, route intravenous; conditions: plasma
Method in brief: (§3)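 Mice of 20–30 g, 6–8 weeks old, dosed i.v. or orally. Blood was drawn at 3, 10, 30, 60, 120, 240, 360 and 480 min into lithium-heparin tubes, spun at 2500 × g for 15 min at 4°C within 1 h and stored at −20°C. Plasma was analysed by HPLC, 3 mice per time point. AUC was calculated by the linear/log trapezoidal method.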

[6] = Elimination half life in mouse at 3 mg/kg, iv by HPLC analysis; assay type: ADME, organism-based; parameters: dose 3 mg/kg, route intravenous; conditions: in vivo, read-out: beta t1/2; method in brief: as §3
[7] = AUC (infinity) in mouse at 10 mg/kg, po by HPLC analysis; assay type: ADME, organism-based; parameters: time infinity, dose 10 mg/kg, route oral; conditions: plasma; method in brief: as §3
[8] = Cmax in mouse at 10 mg/kg, po by HPLC analysis; assay type: ADME, organism-based; parameters: dose 10 mg/kg, route oral; conditions: in vivo; method in brief: as §3
[9] = Elimination half life in mouse at 10 mg/kg, po by HPLC analysis; assay type: ADME, organism-based; parameters: dose 10 mg/kg, route oral; conditions: in vivo, read-out: beta t1/2; method in brief: as §3
[10] = Tmax in mouse at 10 mg/kg, po by HPLC analysis; assay type: ADME, organism-based; parameters: dose 10 mg/kg, route oral; conditions: in vivo; method in brief: as §2
[11] = AUC (infinity) in mouse at 3 mg/kg, iv by HPLC analysis; assay type: ADME, organism-based; parameters: time infinity, dose 3 mg/kg, route intravenous; conditions: plasma; method in brief: as §3
[12] = Volume of distribution at steady state in mouse at 3 mg/kg, iv by HPLC analysis; assay type: ADME, organism-based; parameters: dose 3 mg/kg, route intravenous; conditions: in vivo, read-out: Vdss; method in brief: as §2
[13] = Total body clearance in mouse at 3 mg/kg, iv by HPLC analysis; assay type: ADME, organism-based; parameters: dose 3 mg/kg, route intravenous; conditions: in vivo; method in brief: as §2
[14] = molecular target: Voltage-gated inwardly rectifying potassium channel KCNH2 (Homo sapiens, UniProt Q12809); assay: Inhibition of human ERG
Voltage-gated inwardly rectifying potassium channel KCNH2, sequence (Q12809 whole entry): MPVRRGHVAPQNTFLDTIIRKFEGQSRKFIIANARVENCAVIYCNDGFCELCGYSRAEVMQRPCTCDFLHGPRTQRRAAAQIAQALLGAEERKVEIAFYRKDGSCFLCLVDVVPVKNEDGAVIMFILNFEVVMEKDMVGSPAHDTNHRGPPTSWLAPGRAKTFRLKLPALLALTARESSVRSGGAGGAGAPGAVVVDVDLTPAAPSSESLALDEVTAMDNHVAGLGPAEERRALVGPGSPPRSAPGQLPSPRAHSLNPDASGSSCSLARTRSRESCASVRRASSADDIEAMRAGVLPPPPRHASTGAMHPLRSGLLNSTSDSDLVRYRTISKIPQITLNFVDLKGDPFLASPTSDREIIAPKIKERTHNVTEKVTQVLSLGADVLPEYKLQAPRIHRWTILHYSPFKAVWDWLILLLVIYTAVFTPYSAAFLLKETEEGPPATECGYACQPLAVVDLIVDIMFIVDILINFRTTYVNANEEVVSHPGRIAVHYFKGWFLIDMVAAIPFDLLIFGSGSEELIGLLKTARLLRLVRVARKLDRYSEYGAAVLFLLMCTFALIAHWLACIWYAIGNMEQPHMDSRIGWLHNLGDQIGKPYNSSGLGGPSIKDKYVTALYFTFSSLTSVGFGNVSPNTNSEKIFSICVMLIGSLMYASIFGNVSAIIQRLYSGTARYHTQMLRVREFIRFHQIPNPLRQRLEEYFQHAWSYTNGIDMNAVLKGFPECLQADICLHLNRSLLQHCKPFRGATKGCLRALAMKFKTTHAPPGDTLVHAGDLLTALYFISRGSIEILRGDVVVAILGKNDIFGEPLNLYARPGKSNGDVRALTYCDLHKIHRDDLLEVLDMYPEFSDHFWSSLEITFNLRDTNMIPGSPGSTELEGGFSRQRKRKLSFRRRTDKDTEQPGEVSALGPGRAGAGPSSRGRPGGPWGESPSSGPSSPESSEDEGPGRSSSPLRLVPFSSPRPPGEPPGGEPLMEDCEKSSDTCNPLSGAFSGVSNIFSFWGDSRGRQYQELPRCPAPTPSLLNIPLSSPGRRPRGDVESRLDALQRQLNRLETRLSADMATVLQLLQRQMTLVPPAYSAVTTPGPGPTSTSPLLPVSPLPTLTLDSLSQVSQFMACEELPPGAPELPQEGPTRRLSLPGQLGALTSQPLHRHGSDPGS

[15] = AUC last in mouse at 10 mg/kg, po by HPLC analysis; assay type: ADME, organism-based; parameters: time 0 - last, dose 10 mg/kg, route oral; conditions: plasma; method in brief: as §3
Mus musculus [16] = assay: Bioavailability in mouse at 10 mg/kg by HPLC analysis; assay type: ADME, organism-based; conditions: in vivo; method in brief: as §3
CYP1A2 [17] = molecular target: T1, CYP1A2; assay: Inhibition of CYP1A2 at 3 uM; assay type: ADME; method in brief: as §1

CYP2C9, sequence (P11712 whole entry): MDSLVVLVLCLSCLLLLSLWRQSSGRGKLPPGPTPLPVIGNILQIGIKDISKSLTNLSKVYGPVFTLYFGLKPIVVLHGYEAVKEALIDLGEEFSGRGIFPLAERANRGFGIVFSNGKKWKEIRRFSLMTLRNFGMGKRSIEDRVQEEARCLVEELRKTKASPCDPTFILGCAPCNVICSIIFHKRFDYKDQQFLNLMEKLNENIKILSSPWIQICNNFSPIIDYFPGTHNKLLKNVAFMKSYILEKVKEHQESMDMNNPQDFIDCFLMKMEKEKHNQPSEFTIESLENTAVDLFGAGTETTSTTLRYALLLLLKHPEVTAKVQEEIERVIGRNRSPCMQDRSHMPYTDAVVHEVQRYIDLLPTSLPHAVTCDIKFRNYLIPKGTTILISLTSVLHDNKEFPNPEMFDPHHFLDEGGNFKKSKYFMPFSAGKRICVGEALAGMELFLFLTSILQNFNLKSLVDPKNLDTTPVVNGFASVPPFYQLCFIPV

## O=c1cc(-c2ccc(N3CCCC3)cc2)oc2c1ccc1cc[nH]c12
CYP2C9
  inhibition at 3 µM: 11.9%
Mus musculus [1]
  Activity: Active
CYP2D6
  inhibition at 3 µM: 7.2%
Mus musculus [2]
  Activity: Non-toxic
CYP1A2 [3]
  inhibition at 30 µM: 75.9%

## Cc1nc2ccc3c(=O)cc(-c4ccc(N5CCCC5)cc4)oc3c2[nH]1
[4]
  Vd: 23.1 L/kg
CYP2C9
  inhibition at 3 µM: 12.4%
Mus musculus [1]
  Activity: Active
[5]
  AUC(0-t): 312 ng·h/mL
[6]
  half-life: 1.72 h
[7]
  AUC(0-inf): 21.6 ng·h/mL
[8]
  Cmax: 7 ng/mL
CYP2D6
  inhibition at 3 µM: 8.7%
[9]
  half-life: 0.967 h
[10]
  Tmax: 2 h
[11]
  AUC(0-inf): 320 ng·h/mL
Mus musculus [2]
  Activity: Non-toxic
[12]
  Vd: 10 L/kg
[13]
  clearance: 156 mL/min/kg
[14]
  inhibition (INH): Not Active
[15]
  AUC(0-t): 19.1 ng·h/mL
Mus musculus [16]
  F: 2%
CYP1A2 [17]
  inhibition at 3 µM: 27.3%
CYP1A2 [3]
  inhibition at 30 µM: 66.1%
